Data published in ChEMBL document CHEMBL4261639, “Cell-Active Small Molecule Inhibitors of the DNA-Damage Repair Enzyme Poly(ADP-ribose) Glycohydrolase (PARG): Discovery and Optimization of Orally Bioavailable Quinazolinedione Sulfonamides” (J Med Chem, 2018).
pEC50, pIC50: −log10 of the molar value. Converted amounts (≈) assume the structure as drawn.

Columns and labels:
[1] = molecular target: T1, Poly(ADP-ribose) glycohydrolase (Homo sapiens, UniProt Q86W56); assay: Inhibition of human full length PARG using Bt-NAD ribosylated PARP1 substrate after 10 mins by TR-FRET assay
[2] = molecular target: T1, Poly(ADP-ribose) glycohydrolase; assay: Inhibition of PARG in human HeLa cells assessed as induction of MMS-induced PAR chains preincubated for 1 hr followed by MMS addition and measured after 1 hr by Alexofluor 488-conjugated secondary antibody and Hoechst 33342 staining based assay; format: cell-based
In short: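 Acute (1 h) cell-based proof-of-mechanism assay measuring persistence of PAR chains, i.e. blockade of PARG-mediated PAR degradation, across a dose range. EC50 values are means of at least 4 independent measurements, with standard deviations.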

[3] = Clearance in human liver microsomes
[4] = Clearance in mouse liver microsomes
[5] = Volume of distribution in CD1 mouse at 1 mg/kg, iv administered as single dose by LC-MS/MS analysis; format: ADME, organism-based; settings: in vivo
In short: (§1)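 Male CD-1 mice (n = 2) received a single intravenous dose at a nominal 1 mg/kg.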

[6] = Clearance in mouse hepatocytes assessed per million cells
Cytochrome P450 2D6 = Cytochrome P450 2D6 (Homo sapiens, UniProt P10635); assay: Inhibition of CYP2D6 (unknown origin); format: ADME
[7] = Efflux ratio of apparent permeability in human Caco2 cells; settings: Caco-2
[8] = Oral bioavailability in CD1 mouse at 5 mg/kg administered as single dose by LC-MS/MS analysis; format: ADME, organism-based; settings: in vivo
In short: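 Male CD-1 mice (n = 2) were dosed orally at a nominal 5 mg/kg, with a separate intravenous group (n = 2) at a nominal 1 mg/kg for comparison.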

[9] = Clearance in CD1 mouse at 1 mg/kg, iv administered as single dose by LC-MS/MS analysis; format: ADME, organism-based; settings: in vivo; in short: as §1
[10] = test system: PARG (human, full length); assay: Selectivity ratio of cytotoxicity for human HeLa cells to EC50 for human full length PARG; format: toxicity, cell-based
[11] = Solubility of the compound; format: physicochemical
[12] = Half life in CD1 mouse at 1 mg/kg, iv administered as single dose by LC-MS/MS analysis; format: ADME, organism-based; settings: in vivo; in short: as §1
Cytochrome P450 2C19 = Cytochrome P450 2C19 (Homo sapiens, UniProt P33261); assay: Inhibition of CYP2C19 (unknown origin); format: ADME
CYP1A = molecular target: T2, CYP1A (Homo sapiens, UniProt P04798+P05177); assay: Inhibition of CYP1A (unknown origin); format: ADME, protein assay
T2 sequence (P04798 whole entry): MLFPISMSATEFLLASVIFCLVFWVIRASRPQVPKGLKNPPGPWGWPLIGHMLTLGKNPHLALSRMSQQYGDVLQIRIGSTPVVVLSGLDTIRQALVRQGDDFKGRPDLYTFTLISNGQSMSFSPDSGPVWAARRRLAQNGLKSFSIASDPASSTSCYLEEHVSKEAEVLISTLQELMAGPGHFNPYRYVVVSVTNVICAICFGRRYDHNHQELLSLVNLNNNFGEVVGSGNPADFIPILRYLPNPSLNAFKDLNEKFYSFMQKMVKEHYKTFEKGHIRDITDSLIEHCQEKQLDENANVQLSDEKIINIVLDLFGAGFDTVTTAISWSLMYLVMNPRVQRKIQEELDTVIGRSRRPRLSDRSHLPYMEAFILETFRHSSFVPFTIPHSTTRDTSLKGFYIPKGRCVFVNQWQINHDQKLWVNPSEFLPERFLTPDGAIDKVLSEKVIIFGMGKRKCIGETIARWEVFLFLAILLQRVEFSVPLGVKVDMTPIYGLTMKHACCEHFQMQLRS
T2 sequence (P05177 whole entry): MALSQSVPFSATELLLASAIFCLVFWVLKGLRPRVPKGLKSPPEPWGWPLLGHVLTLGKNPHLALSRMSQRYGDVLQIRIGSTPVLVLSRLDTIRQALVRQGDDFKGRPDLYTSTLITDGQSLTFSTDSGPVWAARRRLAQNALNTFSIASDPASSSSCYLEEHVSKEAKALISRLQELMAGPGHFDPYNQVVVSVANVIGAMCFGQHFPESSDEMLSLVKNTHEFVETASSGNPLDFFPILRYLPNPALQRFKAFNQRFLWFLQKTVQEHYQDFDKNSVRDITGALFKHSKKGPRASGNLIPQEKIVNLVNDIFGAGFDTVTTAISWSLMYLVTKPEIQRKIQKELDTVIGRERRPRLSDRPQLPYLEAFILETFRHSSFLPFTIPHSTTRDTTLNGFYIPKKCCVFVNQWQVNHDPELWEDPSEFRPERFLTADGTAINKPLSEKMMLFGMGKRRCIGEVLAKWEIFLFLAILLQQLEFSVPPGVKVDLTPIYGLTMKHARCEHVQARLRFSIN

[13] = AUC in CD1 mouse at 1 mg/kg, iv administered as single dose by LC-MS/MS analysis; format: ADME, organism-based; settings: in vivo; in short: as §1
Cytochrome P450 2C9 = Cytochrome P450 2C9 (Homo sapiens, UniProt P11712); assay: Inhibition of CYP2C9 (unknown origin); format: ADME
Cytochrome P450 3A4 = Cytochrome P450 3A4 (Homo sapiens, UniProt P08684); assay: Inhibition of CYP3A4 (unknown origin); format: ADME
[14] = Apparent permeability across apical to basolateral side in human Caco2 cells; format: ADME, cell-based; settings: Caco-2
HeLa = assay: Cytotoxicity against human HeLa cells after 72 hrs by Hoechst 33342 staining based assay; format: cell-based
[15] = Solubility of the compound by turbidimetric method; format: physicochemical
[16] = Partition coefficient, log D of compound at pH 7.4; format: physicochemical; settings: octanol/water
[17] = molecular target: T3, ADP-ribosylhydrolase ARH3 (Homo sapiens, UniProt Q9NX46); assay: Inhibition of human full length C-terminus His-tagged ARH3 expressed in Escherichia coli using Bt-NAD ribosylated PARP1 substrate after 30 mins by TR-FRET assay
T3 sequence (Q9NX46 whole entry): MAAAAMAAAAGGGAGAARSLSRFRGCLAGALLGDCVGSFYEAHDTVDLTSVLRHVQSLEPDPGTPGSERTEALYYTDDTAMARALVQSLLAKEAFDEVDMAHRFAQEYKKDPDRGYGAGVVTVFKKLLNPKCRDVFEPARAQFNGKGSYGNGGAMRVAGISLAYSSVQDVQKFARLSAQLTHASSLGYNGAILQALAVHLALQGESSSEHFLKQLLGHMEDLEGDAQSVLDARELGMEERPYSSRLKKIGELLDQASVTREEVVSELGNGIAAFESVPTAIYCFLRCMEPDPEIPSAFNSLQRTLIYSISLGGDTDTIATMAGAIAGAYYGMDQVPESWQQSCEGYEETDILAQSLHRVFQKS

[18] = molecular target: Poly [ADP-ribose] polymerase 1 (Homo sapiens, UniProt P09874); assay: Inhibition of human PARP1 expressed in Escherichia coli using activated DNA as substrate after 60 mins by peroxy glow reagent A/B based assay
Sequence of Poly [ADP-ribose] polymerase 1 (P09874 whole entry): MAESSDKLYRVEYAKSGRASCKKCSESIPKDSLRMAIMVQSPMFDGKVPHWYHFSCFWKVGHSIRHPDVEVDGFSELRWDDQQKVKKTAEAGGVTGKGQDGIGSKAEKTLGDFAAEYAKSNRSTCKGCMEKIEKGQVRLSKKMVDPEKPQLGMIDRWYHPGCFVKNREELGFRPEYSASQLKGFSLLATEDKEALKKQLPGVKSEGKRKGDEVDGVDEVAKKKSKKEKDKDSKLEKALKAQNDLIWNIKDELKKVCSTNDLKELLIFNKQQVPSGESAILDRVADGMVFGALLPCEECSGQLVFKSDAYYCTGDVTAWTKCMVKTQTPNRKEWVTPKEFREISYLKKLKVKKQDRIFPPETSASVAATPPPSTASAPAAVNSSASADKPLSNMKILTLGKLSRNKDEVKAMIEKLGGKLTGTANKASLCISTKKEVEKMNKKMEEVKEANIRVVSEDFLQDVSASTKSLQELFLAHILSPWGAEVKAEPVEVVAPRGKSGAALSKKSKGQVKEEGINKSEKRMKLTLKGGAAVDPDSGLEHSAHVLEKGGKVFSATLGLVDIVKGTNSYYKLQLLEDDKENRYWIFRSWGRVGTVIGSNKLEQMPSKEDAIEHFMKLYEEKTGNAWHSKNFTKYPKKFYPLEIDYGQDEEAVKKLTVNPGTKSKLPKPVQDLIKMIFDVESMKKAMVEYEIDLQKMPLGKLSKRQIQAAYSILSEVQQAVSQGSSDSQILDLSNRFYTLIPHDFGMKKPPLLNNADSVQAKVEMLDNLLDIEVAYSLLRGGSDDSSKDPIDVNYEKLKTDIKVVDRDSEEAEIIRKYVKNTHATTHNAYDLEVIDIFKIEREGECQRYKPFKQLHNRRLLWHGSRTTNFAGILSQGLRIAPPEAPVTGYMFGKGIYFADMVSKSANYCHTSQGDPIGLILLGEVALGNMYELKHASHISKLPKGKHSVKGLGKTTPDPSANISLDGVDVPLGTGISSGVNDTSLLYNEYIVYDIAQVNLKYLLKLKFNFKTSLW

T1 sequence (Q86W56 whole entry): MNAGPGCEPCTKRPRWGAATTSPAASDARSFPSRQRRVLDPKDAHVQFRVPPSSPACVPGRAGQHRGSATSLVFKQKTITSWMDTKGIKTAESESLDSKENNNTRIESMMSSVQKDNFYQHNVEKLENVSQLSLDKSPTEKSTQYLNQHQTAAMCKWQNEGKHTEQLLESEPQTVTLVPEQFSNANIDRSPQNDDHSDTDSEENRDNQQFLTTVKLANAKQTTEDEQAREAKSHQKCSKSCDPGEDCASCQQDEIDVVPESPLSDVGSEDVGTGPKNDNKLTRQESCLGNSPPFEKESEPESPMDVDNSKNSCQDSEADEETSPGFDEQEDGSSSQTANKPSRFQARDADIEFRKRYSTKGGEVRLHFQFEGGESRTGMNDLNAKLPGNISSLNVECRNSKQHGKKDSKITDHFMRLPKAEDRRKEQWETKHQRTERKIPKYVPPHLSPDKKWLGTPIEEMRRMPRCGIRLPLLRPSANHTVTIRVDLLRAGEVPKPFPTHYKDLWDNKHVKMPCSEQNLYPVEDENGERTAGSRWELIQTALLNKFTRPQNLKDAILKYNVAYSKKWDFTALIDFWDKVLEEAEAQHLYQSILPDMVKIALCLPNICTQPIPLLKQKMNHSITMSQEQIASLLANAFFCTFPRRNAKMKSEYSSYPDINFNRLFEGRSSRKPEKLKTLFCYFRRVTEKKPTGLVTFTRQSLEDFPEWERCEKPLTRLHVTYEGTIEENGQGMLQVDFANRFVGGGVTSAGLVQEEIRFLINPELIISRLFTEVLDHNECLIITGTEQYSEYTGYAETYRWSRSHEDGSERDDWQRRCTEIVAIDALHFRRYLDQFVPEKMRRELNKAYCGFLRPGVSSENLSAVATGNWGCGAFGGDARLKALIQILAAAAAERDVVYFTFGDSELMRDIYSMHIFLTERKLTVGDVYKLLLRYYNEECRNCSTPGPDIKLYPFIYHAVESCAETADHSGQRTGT
Sequence of Cytochrome P450 2D6 (P10635 whole entry): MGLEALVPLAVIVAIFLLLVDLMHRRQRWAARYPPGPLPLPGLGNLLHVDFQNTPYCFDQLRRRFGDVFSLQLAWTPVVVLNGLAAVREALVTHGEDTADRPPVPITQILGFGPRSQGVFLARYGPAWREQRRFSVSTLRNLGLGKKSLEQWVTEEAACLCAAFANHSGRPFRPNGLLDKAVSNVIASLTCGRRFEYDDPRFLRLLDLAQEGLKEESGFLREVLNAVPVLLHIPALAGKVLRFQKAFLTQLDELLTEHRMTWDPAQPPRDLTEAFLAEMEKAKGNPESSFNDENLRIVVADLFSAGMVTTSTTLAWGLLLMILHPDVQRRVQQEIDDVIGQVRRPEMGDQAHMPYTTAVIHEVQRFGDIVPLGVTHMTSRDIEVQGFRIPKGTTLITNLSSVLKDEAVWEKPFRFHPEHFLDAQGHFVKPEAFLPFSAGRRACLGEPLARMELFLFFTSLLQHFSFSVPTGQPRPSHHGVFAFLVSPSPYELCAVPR
Sequence of Cytochrome P450 2C19 (P33261 whole entry): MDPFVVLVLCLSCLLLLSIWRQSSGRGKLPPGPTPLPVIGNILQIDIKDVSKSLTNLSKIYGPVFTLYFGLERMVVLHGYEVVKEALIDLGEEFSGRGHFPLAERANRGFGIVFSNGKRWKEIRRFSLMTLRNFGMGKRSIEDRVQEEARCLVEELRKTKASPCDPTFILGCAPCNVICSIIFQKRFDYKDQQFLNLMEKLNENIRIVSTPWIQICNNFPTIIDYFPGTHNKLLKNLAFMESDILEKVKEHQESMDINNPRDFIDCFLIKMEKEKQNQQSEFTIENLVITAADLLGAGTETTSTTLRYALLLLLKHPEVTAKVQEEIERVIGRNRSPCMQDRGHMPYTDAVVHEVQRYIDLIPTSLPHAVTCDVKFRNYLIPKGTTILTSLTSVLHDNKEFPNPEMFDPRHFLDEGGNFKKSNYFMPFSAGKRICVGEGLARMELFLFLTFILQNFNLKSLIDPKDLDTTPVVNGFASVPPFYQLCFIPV
Sequence of Cytochrome P450 3A4 (P08684 whole entry): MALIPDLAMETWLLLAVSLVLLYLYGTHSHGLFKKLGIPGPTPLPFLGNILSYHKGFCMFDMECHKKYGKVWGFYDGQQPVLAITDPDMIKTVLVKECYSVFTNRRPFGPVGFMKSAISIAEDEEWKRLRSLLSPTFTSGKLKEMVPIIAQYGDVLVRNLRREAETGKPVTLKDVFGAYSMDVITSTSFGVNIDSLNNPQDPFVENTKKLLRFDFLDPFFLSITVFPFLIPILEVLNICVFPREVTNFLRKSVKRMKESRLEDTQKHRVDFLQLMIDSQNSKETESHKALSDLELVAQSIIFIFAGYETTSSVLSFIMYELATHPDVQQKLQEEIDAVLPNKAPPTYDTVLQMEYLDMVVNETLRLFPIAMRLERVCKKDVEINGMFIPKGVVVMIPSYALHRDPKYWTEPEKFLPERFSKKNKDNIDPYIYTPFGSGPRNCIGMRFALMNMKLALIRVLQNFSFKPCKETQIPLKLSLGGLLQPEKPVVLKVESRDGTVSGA
Sequence of Cytochrome P450 2C9 (P11712 whole entry): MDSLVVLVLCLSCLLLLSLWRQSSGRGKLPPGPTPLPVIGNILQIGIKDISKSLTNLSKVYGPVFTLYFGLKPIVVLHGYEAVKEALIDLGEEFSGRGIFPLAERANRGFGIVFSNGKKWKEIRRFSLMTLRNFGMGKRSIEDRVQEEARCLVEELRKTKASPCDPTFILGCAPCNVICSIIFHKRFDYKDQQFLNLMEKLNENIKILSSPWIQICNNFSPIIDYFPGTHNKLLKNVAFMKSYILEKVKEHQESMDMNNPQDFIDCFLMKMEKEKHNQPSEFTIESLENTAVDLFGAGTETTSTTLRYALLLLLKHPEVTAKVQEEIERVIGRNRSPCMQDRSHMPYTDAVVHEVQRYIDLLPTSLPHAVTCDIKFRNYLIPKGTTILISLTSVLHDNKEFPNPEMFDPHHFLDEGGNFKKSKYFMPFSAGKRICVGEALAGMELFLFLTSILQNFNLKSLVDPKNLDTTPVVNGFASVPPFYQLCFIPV

Row | SMILES | pEC50 [1] | pEC50 [2] | microsomal CLint [3] [µL/min/mg] | microsomal CLint [4] [µL/min/mg] | further results
1 | CC1(NS(=O)(=O)c2ccc3c(c2)c(=O)n(CC#N)c(=O)n3CC2CC2)CC1 | 6.57 | 5.96 | 17 | 36 | –
2 | Cc1cc(Cn2c(=O)n(CC#N)c(=O)c3cc(S(=O)(=O)NC4(C)CC4)ccc32)n(C)n1 | 6.55 | 6.25 | 20 | – | –
3 | CCn1c(=O)n(Cc2cc(C)no2)c(=O)c2cc(S(=O)(=O)NC3(C)CC3)ccc21 | 6.48 | 6.92 | 26 | – | –
4 | Cc1cc(Cn2c(=O)c3cc(S(=O)(=O)NC4(C)CC4)ccc3n(CC3COC3)c2=O)on1 | 6.47 | 6.55 | 19 | 22 | Vd [5]: 2.5 L/kg; hepatocyte CLint [6]: 25 µL/min/1e6 cells; pIC50 (Cytochrome P450 2D6): < 4.60; efflux ratio [7]: 21; bioavailability [8]: 25%; clearance [9]: 167 mL/min/kg; selectivity ratio [10]: > 100; solubility [11]: > 100 µM; half-life [12]: 12 min; pIC50 (Cytochrome P450 2C19): < 4.60; pIC50 (CYP1A): < 4.60; AUC [13]: 90 ng·h/mL; pIC50 (Cytochrome P450 2C9): < 4.60; pIC50 (Cytochrome P450 3A4): < 4.60; Papp A→B [14]: 1.9 ×10⁻⁶ cm/s
5 | Cn1cc(Cn2c(=O)c3cc(S(=O)(=O)NC4(C)CC4)ccc3n(CC3COC3)c2=O)cn1 | 7.16 | 6.60 | 9.2 | 16 | Vd [5]: 1.4 L/kg; hepatocyte CLint [6]: 24 µL/min/1e6 cells; pIC50 (Cytochrome P450 2D6): < 5.00; efflux ratio [7]: 34; bioavailability [8]: 41%; clearance [9]: 66.7 mL/min/kg; selectivity ratio [10]: > 100; solubility [11]: > 100 µM; half-life [12]: 22 min; pIC50 (Cytochrome P450 2C19): < 5.00; pIC50 (CYP1A): < 5.00; AUC [13]: 250 ng·h/mL; pIC50 (Cytochrome P450 2C9): < 5.00; pIC50 (Cytochrome P450 3A4): < 5.00; Papp A→B [14]: 1 ×10⁻⁶ cm/s
6 | Cc1cc(Cn2c(=O)c3cc(S(=O)(=O)NC4(C)CC4)ccc3n(CC3CC3)c2=O)on1 | 7.26 | 7.31 | 80 | – | –
7 | Cc1cc(Cn2c(=O)n(Cc3cnc(C)s3)c(=O)c3cc(S(=O)(=O)NC4(C)CC4)ccc32)n(C)n1 | 7.59 | 7.43 | 79 | – | selectivity ratio [10]: > 100
8 | C#CCn1c(=O)n(CC#N)c(=O)c2cc(S(=O)(=O)NC3(C)CC3)ccc21 | 6.60 | 6.57 | 10 | 63 | –
9 | CCn1c(=O)n(Cc2nnc(C)s2)c(=O)c2cc(S(=O)(=O)NC3(C)CC3)ccc21 | 6.62 | 6.92 | 17 | 30 | –
10 | Cn1c(=O)c2cc(S(=O)(=O)NC3(C)CC3)ccc2n(C)c1=O | 5.41 | 5.74 | – | – | Activity (HeLa): > 30 µM; solubility kinetic [15]: > 100 µM; logD [16]: 1.73
11 | CC(C)(C)NS(=O)(=O)c1ccc2c(c1)C(=O)c1ccccc1C2=O | 4.09 | 4.52 | – | – | Activity (HeLa): 16 µM; solubility kinetic [15]: 20 µM (≈ 6.87 µg/mL)
12 | Cc1ncc(Cn2c(=O)c3cc(S(=O)(=O)NC4(C)CC4)ccc3n(Cc3sc(C)nc3C)c2=O)s1 | 8.32 | 8.04 | 140 | – | –
13 | Cn1c(=O)c2cc(S(=O)(=O)NC3(C)CC3)ccc2n(CC2CC2)c1=O | 6.36 | 6.21 | – | – | pEC50 [17]: < 4.00; selectivity ratio [10]: > 100; pEC50 [18]: < 3.82
14 | Cc1ncc(Cn2c(=O)c3cc(S(=O)(=O)NC4(C)CC4)ccc3n(CC3CC3)c2=O)s1 | 7.72 | 7.55 | 160 | – | pEC50 [17]: < 4.00; pEC50 [18]: < 3.82
15 | Cc1cc(Cn2c(=O)n(Cc3nnc(C)s3)c(=O)c3cc(S(=O)(=O)NC4(C)CC4)ccc32)n(C)n1 | 7.19 | 6.57 | 15 | 35 | –
16 | Cc1cc(Cn2c(=O)n(Cc3cnn(C)c3)c(=O)c3cc(S(=O)(=O)NC4(C)CC4)ccc32)n(C)n1 | 7.64 | 7.06 | 34 | – | pEC50 [17]: < 4.00; selectivity ratio [10]: > 100; pEC50 [18]: < 3.82
17 | C#CCn1c(=O)n(Cc2cc(C)no2)c(=O)c2cc(S(=O)(=O)NC3(C)CC3)ccc21 | 7.00 | 7.12 | 72 | – | –
18 | Cc1cc(Cn2c(=O)c3cc(S(=O)(=O)NC4(C)CC4)ccc3n(Cc3cc(C)nn3C)c2=O)on1 | 7.42 | 6.92 | 37 | – | –
